Measurements from ChEMBL document CHEMBL3616442, “Unconventional Knoevenagel-type indoles: Synthesis and cell-based studies for the identification of pro-apoptotic agents” (Eur J Med Chem, 2015).

Key:
Assay type in all cases: functional
[1] = system: MCF7; test: Induction of cell cycle arrest in human MCF7 cells assessed as accumulation at G2/M phase after 18 hrs by propidium iodide staining based flow cytometric analysis
Procedure, shortened: (§1)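 Propidium iodide/RNase A flow cytometry of ethanol-fixed cells, 10,000 gated events at 488 nm; G2/M fraction measured after 18 h treatment (HL-60, MCF-7) or 24 h (K562); mean ± S.E.M. of three independent experiments.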

[2] = system: K562; test: Induction of cell cycle arrest in human K562 cells assessed as accumulation at G2/M phase after 24 hrs by propidium iodide staining based flow cytometric analysis; procedure, shortened: as §1
[3] = system: HL-60; test: Induction of cell cycle arrest in human HL60 cells assessed as accumulation at G2/M phase after 18 hrs by propidium iodide staining based flow cytometric analysis; procedure, shortened: as §1

COc1ccc(-c2[nH]c3ccccc3c2/C=C(\C#N)S(=O)(=O)c2ccccc2)cc1 was tested, and the Activity [1] was 40.4%, the Activity [2] was 42.4% and the Activity [3] was 47.3%.
